{"source": "paper PMC6226115", "about": "(Clinical and Translational Science, 2018)", "key": {"GlyT1": {"target": "T1, GlyT1 (Rattus norvegicus, UniProt P28572)", "T1 sequence (P28572 1-638)": "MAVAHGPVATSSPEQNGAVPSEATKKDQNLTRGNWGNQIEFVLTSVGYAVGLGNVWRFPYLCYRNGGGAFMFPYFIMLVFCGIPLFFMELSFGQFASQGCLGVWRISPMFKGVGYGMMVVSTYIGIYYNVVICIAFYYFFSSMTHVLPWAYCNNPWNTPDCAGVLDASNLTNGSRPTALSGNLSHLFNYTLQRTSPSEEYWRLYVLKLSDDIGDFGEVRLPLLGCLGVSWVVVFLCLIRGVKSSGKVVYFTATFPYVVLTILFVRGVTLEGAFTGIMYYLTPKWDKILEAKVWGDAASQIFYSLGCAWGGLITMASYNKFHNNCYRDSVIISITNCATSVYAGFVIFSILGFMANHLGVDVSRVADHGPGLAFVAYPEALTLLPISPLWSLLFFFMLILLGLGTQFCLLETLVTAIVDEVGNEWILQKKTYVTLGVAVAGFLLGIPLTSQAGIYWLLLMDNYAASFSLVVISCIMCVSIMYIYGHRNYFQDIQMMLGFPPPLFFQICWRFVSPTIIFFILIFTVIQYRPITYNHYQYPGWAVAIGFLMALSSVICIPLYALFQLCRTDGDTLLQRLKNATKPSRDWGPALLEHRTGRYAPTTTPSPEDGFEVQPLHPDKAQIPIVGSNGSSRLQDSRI", "assay": "Inhibition of [3H]-glycine uptake in rat primary cortical neurons", "assay_type": "cell-based", "conditions": "IC50, inhibition of [3H]-glycine uptake, mean", "method_in_brief": "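Cortical neurons from E18 rats were differentiated in vitro for 7, 11 or 18 days, then run as a scintillating-plate uptake assay: 20 min incubation, inhibitor 0.9–3000 nM in HBSS with 5 mM alanine, and 200 nM [3H]glycine (0.01 mCi/mL) with counting over 57 min. IC50s came from four-parameter fits per experiment and were then averaged.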"}, "[1]": {"assay": "Compound levels in rat plasma and CSF", "assay_type": "in vivo", "conditions": "plasma, po", "method_in_brief": "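Adult male Wistar rats (200–220 g) were given a single oral dose of 0.2, 0.6 or 2 mg/kg in 0.5% Natrosol with 0.01% Tween-80 (n = 8 per group). At 90 min, under s.c. inactin/ketavet anaesthesia, blood and cisterna magna CSF were taken. Plasma was stored at −20°C and CSF at −70°C. Drug was measured by HPLC-MS/MS, and CSF/plasma ratio was derived.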"}, "[2]": {"assay": "Phase I pharmacokinetics in plasma and CSF, multiple dosing over 14 days", "assay_type": "in vivo, human", "conditions": "for AUC0–14: after first dose, geometric mean (% gCV); for Tmax / Cmax: male, human, po", "method_in_brief": "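Healthy males received 5–50 mg orally once daily for 14 days. CSF was collected hourly via lumbar catheter for 14 h after dose 1 and by puncture before the last dose. Plasma was sampled hourly on days 1 and 14, every 24 h on days 2–4 and every 48 h on days 6–12. Drug was measured by validated HPLC-MS/MS with noncompartmental analysis. Steady state was judged from trough plasma concentrations (days 2–14) using pairwise 95% CIs.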"}, "[3]": {"system": "glycine levels in the rat cerebrospinal fluid (CSF)", "assay": "Glycine in rat CSF after single oral dose", "assay_type": "in vivo", "conditions": "90 min", "method_in_brief": "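Male Wistar rats were acclimatised 1 h in the test room, then dosed orally once with vehicle (0.5% Natrosol, 0.01% Tween-80) or 0.2, 0.6 or 2 mg/kg (n = 8 each). After 90 min, CSF was drawn by cisterna magna puncture under anaesthesia and frozen at −70°C. Glycine was quantified by LC-MS/MS. Data are mean ± SEM, compared with vehicle by one-way ANOVA with Dunnett's test.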"}, "human GlyT2": {"target": "T2, human GlyT2 (Homo sapiens, UniProt Q9Y345)", "T2 sequence (Q9Y345 1-797)": "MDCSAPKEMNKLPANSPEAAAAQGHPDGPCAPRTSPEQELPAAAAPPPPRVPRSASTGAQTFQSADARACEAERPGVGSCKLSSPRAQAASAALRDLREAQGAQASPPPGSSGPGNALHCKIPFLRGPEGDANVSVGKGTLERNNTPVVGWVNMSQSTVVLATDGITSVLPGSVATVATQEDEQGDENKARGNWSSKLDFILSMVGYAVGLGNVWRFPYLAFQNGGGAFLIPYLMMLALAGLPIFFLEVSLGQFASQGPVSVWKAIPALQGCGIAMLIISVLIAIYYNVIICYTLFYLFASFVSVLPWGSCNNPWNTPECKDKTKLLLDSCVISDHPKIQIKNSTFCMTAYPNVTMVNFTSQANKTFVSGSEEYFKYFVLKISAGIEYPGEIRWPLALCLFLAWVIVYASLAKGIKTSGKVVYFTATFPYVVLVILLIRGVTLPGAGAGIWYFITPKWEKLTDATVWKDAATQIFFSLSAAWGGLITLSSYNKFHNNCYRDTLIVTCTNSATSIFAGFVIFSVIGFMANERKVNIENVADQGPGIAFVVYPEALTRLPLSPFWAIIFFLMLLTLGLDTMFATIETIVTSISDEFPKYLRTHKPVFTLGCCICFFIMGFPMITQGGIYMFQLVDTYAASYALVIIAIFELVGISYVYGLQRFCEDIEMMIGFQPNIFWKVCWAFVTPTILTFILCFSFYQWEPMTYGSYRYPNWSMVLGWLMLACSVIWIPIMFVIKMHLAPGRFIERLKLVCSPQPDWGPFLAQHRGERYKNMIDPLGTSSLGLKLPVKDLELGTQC", "assay": "Inhibition of [3H]-glycine uptake in HEK cells overexpressing human GlyT2", "assay_type": "cell-based", "method_in_brief": "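HEK cells overexpressing human GlyT2 were grown on scintillating microplates and incubated 20 min with inhibitor at 0.9–3000 nM in HBSS containing 5 mM alanine. Uptake was started with 250 nM [3H]glycine (0.0125 mCi/mL), and counting ran immediately over 57 min. IC50 came from a four-parameter log(inhibitor)-response fit.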"}}, "note": "Marks after values point to notes of the source that are not given here."}
{"smiles": "C[C@@H](Oc1ccc(S(C)(=O)=O)cc1C(=O)N1C[C@@H]2C[C@]2(c2cc(C(F)(F)F)on2)C1)C(F)(F)F", "note": "[BI 425809]", "values": [{"measurement": "IC50", "setting": "GlyT1", "result": "5.2 ± 1.2", "unit": "nM"}, {"measurement": "concentration at 90 min", "setting": "[1]; 0.2 mg/kg", "result": 79, "unit": "nM"}, {"measurement": "concentration at 90 min", "setting": "[1]; 0.6 mg/kg", "result": 217, "unit": "nM"}, {"measurement": "concentration at 90 min", "setting": "[1]; 2 mg/kg", "result": 723, "unit": "nM"}, {"measurement": "AUC0–14", "setting": "[2]; CSF, 5 mg oral, n = 6", "result": 0.0299, "unit": "µM·h"}, {"measurement": "AUC0–14", "setting": "[2]; CSF, 10 mg oral, n = 6", "result": 0.0598, "unit": "µM·h"}, {"measurement": "AUC0–14", "setting": "[2]; CSF, 25 mg oral, n = 6", "result": "124.0 (27.2) ^e nM"}, {"measurement": "AUC0–14", "setting": "[2]; CSF, 50 mg oral, n = 5", "result": 0.26, "unit": "µM·h"}, {"measurement": "Steady state achieved by", "setting": "[2]; healthy volunteers, once daily dosing, trough plasma concentrations", "result": "≤ 6", "unit": "days"}, {"measurement": "Tmax", "setting": "[2]; CSF", "result": "5 to 8", "unit": "h"}, {"measurement": "Cmax", "setting": "[2]; CSF, 5 mg", "result": 2.9, "unit": "nM"}, {"measurement": "Tmax", "setting": "[2]; CSF, 5 mg", "result": 8, "unit": "h"}, {"measurement": "Cmax", "setting": "[2]; CSF, 10 mg", "result": 5.6, "unit": "nM"}, {"measurement": "Tmax", "setting": "[2]; CSF, 10 mg", "result": 5.5, "unit": "h"}, {"measurement": "Cmax", "setting": "[2]; CSF, 25 mg", "result": 12.2, "unit": "nM"}, {"measurement": "Tmax", "setting": "[2]; CSF, 25 mg", "result": 6.1, "unit": "h"}, {"measurement": "Cmax", "setting": "[2]; CSF, 50 mg", "result": 25, "unit": "nM"}, {"measurement": "Tmax", "setting": "[2]; CSF, 50 mg", "result": 8.1, "unit": "h"}, {"measurement": "Tmax", "setting": "[2]; plasma", "result": "3 to 5", "unit": "h"}, {"measurement": "Cmax", "setting": "[2]; plasma, 5 mg", "result": 42.3, "unit": "nM"}, {"measurement": "Tmax", "setting": "[2]; plasma, 5 mg", "result": 5, "unit": "h"}, {"measurement": "Cmax", "setting": "[2]; plasma, 10 mg", "result": 85.6, "unit": "nM"}, {"measurement": "Tmax", "setting": "[2]; plasma, 10 mg", "result": 4.5, "unit": "h"}, {"measurement": "Cmax", "setting": "[2]; plasma, 25 mg", "result": 176, "unit": "nM"}, {"measurement": "Tmax", "setting": "[2]; plasma, 25 mg", "result": 3, "unit": "h"}, {"measurement": "Cmax", "setting": "[2]; plasma, 50 mg", "result": 328, "unit": "nM"}, {"measurement": "Tmax", "setting": "[2]; plasma, 50 mg", "result": 5, "unit": "h"}, {"measurement": "AUC0–14", "setting": "[2]; plasma, 5 mg oral, n = 6", "result": 0.421, "unit": "µM·h"}, {"measurement": "AUC0–14", "setting": "[2]; plasma, 10 mg oral, n = 6", "result": 0.829, "unit": "µM·h"}, {"measurement": "AUC0–14", "setting": "[2]; plasma, 25 mg oral, n = 7", "result": "1,840 (24.2) ^d nM"}, {"measurement": "AUC0–14", "setting": "[2]; plasma, 50 mg oral, n = 5", "result": 3.3, "unit": "µM·h"}, {"measurement": "Increase of glycine CSF levels relative to vehicle", "setting": "[3]; 0.2 mg/kg single oral dose, not significant", "result": 30, "unit": "%"}, {"measurement": "Increase of glycine CSF levels relative to vehicle", "setting": "[3]; 0.6 mg/kg single oral dose, P < 0.05", "result": 61, "unit": "%"}, {"measurement": "Increase of glycine CSF levels relative to vehicle", "setting": "[3]; 2 mg/kg single oral dose, P < 0.01", "result": 78, "unit": "%"}, {"measurement": "IC50", "setting": "human GlyT2", "result": "> 10000", "unit": "nM"}]}
